# Laboratory results taken from ChEMBL document CHEMBL4513216, “Probing the Open Global Health Chemical Diversity Library for Multistage-Active Starting Points for Next-Generation Antimalarials” (ACS Infect Dis, 2020).
# Experiment: Toxicity liver stage against HepG2, at 10uM
# Format: cell-based
# Parameters: test concentration 10 uM, cell line HepG2-A16-CD81EGFP
# Settings: human, HepG2-A16-CD81EGFP cells; read-out: INHIBITION
# Summary of the method: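 Uninfected HepG2-A16-CD81EGFP cells, 3 × 10^3 per well, 1536-well, plated on prespotted compound at 10 μM final, parasite-free screening media added to match infected plates; puromycin 10 μM positive, DMSO 0.5% negative; run in parallel with 48 h PbLuc assay at 37 °C, 5% CO2; viability by CellTiter-Glo luminescence, normalized to controls.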
row,SMILES,cytotoxicity at 10 µM [%]
1,Cc1ccc(-c2cc(N)c(=O)n(CC(=O)NC3CCCC3)n2)s1,-20.3
2,CC(C)c1cc(C(=O)N2C[C@@H](C)[C@](O)(C3CC3)C2)[nH]n1,16.3
3,NC(=O)C1CN(C(=O)Nc2ccccc2-c2cccs2)CCO1 (stereo not given),-4.84
4,CCNc1ncc(C(=O)N2Cc3nc(C)[nH]c(=O)c3C2)cn1,-2.19
5,CN(Cc1ccccc1)C(=O)CN1CCCC1c1cnn(C)c1 (stereo not given),6.91
6,O=C1CCC2(CCNCC2)CN1Cc1nnc2ccccn12,-0.949
7,O=C(O)c1ccccc1CN1CCOC(CCc2ccncn2)C1 (stereo not given),-20.6
8,O=C(COCc1ccccc1Cl)N1CCCC(n2cccn2)C1 (stereo not given),10
9,Cc1ccc(CC(=O)N2C[C@@H](CN(C)C)[C@@H](CO)C2)cc1C,-14
10,CCCOCC(=O)NS(=O)(=O)c1ccc2c(c1)OCCCO2,-5.67
11,C[C@H]1C[C@H]2CN(C(=O)c3cccc4c3OCCO4)CC[C@H]2O1,-0.91
12,Cc1ccccc1N1CCCN(C(=O)c2cn(C)c3ccccc23)CC1,-11.2
13,Cn1nccc1CCNC(=O)[C@H]1CNC[C@H](C(=O)N2CCCC2)C1,-133
14,Cc1cc(CN(C)CC2(O)CCCN(CCC3CCCCC3)C2=O)no1 (stereo not given),-14.4
15,CN(C)C1CCN(C(=O)c2cccc(S(=O)(=O)NCC3(C)COC3)c2)C1 (stereo not given),-9.22
16,C=C(C)Cn1c(=O)nc(N)c2c(-c3ccc(OC)cc3)csc21,-26
17,CN1CCN(Cc2cnc3n2CCN(C(=O)c2cnccn2)C3)CC1,-65.1
18,O=C(NCCOc1ncc(Cl)cc1Cl)NCc1ccncc1,-1.86
19,CC(C)N1C[C@@H](F)[C@@H](OCc2nc3ncccc3[nH]2)C1,5.47
20,Cc1nc(N2CCOCC2)nc(C)c1NS(=O)(=O)c1ccccc1,-1.44
21,CC(C)n1nc2c(cc1=O)CN(c1nc3ccccc3s1)CC2,-1.99
22,c1cc(C2CCN(c3cncnc3)CC2)ccn1,2.58

row,SMILES,cytotoxicity at 10 µM [%]
1,COCCc1ncc(CN2CCCC(C(=O)c3ccccc3)C2)cn1 (stereo not given),-1.38
2,O=C1CN(c2ccc(CNC(=O)Nc3nccs3)cc2)CCN1,1.93
3,CCCNC(=O)c1cc(Br)c2c(c1)OCCO2,9.65
4,Cc1ccc(CN2CCN(Cc3ccc4nonc4c3)CC2=O)cc1,-1.9
5,CNc1nc(C)c(C(=O)N2CCCCC2CCc2ccc(O)cc2)s1 (stereo not given),0.126
6,Cc1cccc(N2CCN(C(=O)CCc3c(C)noc3Cl)CC2)c1,-9.73
7,CCn1nccc1CNC(=O)CCC1CCCC1,11.4
8,Cc1nnc(NC(=O)NCc2ccc(N3CCN(C)CC3)nc2)s1,-7.91
9,COC1CCN(CCNC(=O)C2CCCCC2)CC1,0.545
10,CCOCC1CN(S(=O)(=O)CC)Cc2cnn(CC3CC3)c21 (stereo not given),9.55
11,c1cncc(-c2ccc3c(c2)CCC32CCN(Cc3nccs3)CC2)c1,36
12,Cc1ccc(NC2CCN(C(=O)Cc3ccc(C)s3)CC2)nn1,-3.75
13,Cc1nc(-c2ccncc2)ncc1C(C)NC(=O)Cn1ccccc1=O (stereo not given),4.01
14,COCCCNC(=O)CN(C)C(=O)c1ccc(OC)cc1O,-10.7
15,Cc1ccc2c(n1)N(CCN(C)C)CCN(C(=O)c1ccsc1)C2,-57.3
16,Cc1ccc(C(=O)N2CC[C@@]3(O)CCCC[C@H]3C2)cc1,-45.1
17,COCc1nc(C(=O)N2CCCC(n3ccnc3C)C2)cs1 (stereo not given),-33.6
18,Cc1csc(N2CCN(CC(=O)NC3CCOCC3)CC2C)n1 (stereo not given),-7.13
19,COc1ccccc1CC(C)N(C)S(C)(=O)=O (stereo not given),14
20,O=C(COCc1ccccc1)N1CCCn2cncc2C1,0.375
21,CNc1nc2c(s1)C(c1cccc(Cl)c1Cl)CC(=O)N2 (stereo not given),5.97
22,Cc1cnn(C2CCCN(C(=O)c3c(C)oc(C)c3C)C2)c1 (stereo not given),2.56

row,SMILES,cytotoxicity at 10 µM [%]
1,CCn1cnnc1CNC(=O)NC(c1ccc(OC)cc1)C1CC1 (stereo not given),1.77
2,Cc1cccnc1NCCNC(=O)[C@H]1CNC[C@@H](C(=O)N2CCCC2)C1,-11.3
3,CN(C)CCNC(=O)CCC1CCN(C(=O)c2ccc(Cl)cc2O)CC1,-11.7
4,O=C(NC1CCC1)[C@@H]1CCO[C@@H]2CCN(CCc3ccccc3)C[C@H]21,-7.24
5,O=C(c1coc(COc2cccc(F)c2)n1)N1CC[C@H](O)[C@@H](O)C1,-11
6,CCNC(=O)C1CCN(Cc2ccc(C(=O)Nc3nnc(C)s3)cc2)C1 (stereo not given),-0.834
7,CN1C(=O)CC[C@@H]2[C@H]1CCN2S(=O)(=O)c1cccs1,-1.54
8,O=C(CCn1ccc2ccccc21)Nc1ccnn1CC1CCOC1 (stereo not given),2.56
9,CC(C)(C)OC(=O)N1CCC[C@H](NCC2=CCCOC2)C1,-6.93
10,Cc1ccc(C(=O)O)cc1S(=O)(=O)N(CC(C)O)c1ccccc1 (stereo not given),9.83
11,Cc1ccc(C(C(=O)N(C)CCc2cn[nH]c2)N(C)C)cc1 (stereo not given),0.0341
12,CNC(=O)CCc1cccc(OC2CCCC2)c1,-0.408
13,O=C(CN1C(=O)CCC1=O)N1CCOCC1,2.48
14,O=C(C1=CCCC1)N1C[C@@H]2COC[C@]2(COCc2ccncc2)C1,-96.4
15,Cc1cc(C(=O)NCCc2c(C)nn(C)c2C)nc(N2CCCCC2)n1,-16
16,Cn1nccc1C(=O)N1CCCC1c1[nH]ncc1C(N)=O (stereo not given),-15.2
17,Cc1ccc(C(=O)N(C)CC(=O)NCC(F)(F)F)cn1,-4.46
18,Cc1nn(CC(=O)NCC2(C(N)=O)CCOCC2)c(C)c1Cl,2.83
19,Cc1cnc(N2CCC[C@@H]3CN(S(C)(=O)=O)C[C@@H]32)nc1,9.34
20,Fc1cccc(CN2C[C@@H]3CN(Cc4ccccn4)C[C@@H]3C2)c1,-1.07
21,Cn1c(CN2CCOCC2)cc(=O)c(O)c1CN1CCOCC1,-5.61
22,Cn1c(=O)oc2ccc(NC(=O)N3CCSCC3)cc21,2.58

row,SMILES,cytotoxicity at 10 µM [%]
1,O=S(=O)(c1ccc2c(c1)OCCO2)N1CCC(OCc2ccccn2)C1 (stereo not given),-1.18
2,c1cnc(N2CCC3(CN(CC4CCOC4)C3)C2)nc1 (stereo not given),-5.77
3,CNC(=O)CN1CCC(CN(C)Cc2ccncc2Cl)CC1,-2.87
4,CN1CCC(N(Cc2ccco2)S(=O)(=O)c2cc(Br)ccc2Br)CC1,-17.7
5,CC(NC(=O)NCC(F)(F)F)c1nncn1C (stereo not given),-1.63
6,CN(Cc1cc(C[C@@H]2C[C@H](N)C2(C)C)no1)c1ccccc1,-1.8
7,COc1cccc(-c2n[nH]cc2C(=O)NC(C)c2n[nH]c(C)n2)c1 (stereo not given),-6.26
8,Cc1cnc(C(NC(=O)NCC2(CO)CC2)C2CC2)s1 (stereo not given),1.8
9,CCCc1nc(CNC(C)Cn2cccn2)cs1 (stereo not given),-12.5
10,CCN(Cc1noc(C2CCC2)n1)C(=O)CCc1cc2n(n1)CCNC2,10.5
11,Cc1ncccc1CNCC1COC2(CCCCC2)O1 (stereo not given),-149
12,O=C(N1CCN(c2ccccc2O)CC1)C1(O)Cc2ccccc2C1,0.0894
13,Cc1nc(C)c(C(=O)NCc2nc3cccc(C)c3n2C)o1,40.1
14,CNC(=O)c1cccc(CCNc2ccc(C#N)cn2)c1,-3.67
15,COCCN1CCOCC2(CCN(c3cnccn3)CC2)C1,-87.4
16,COC(=O)[C@@H]1Cc2c[nH]c3cccc(c23)[C@H](CC(C)C)N1,9.57
17,Cc1ccc(C(=O)NC(C)CN2CCCC2=O)c(=O)[nH]1 (stereo not given),-0.524
18,Cn1ccc(C(=O)Nc2nccn2Cc2ccccc2Cl)cc1=O,-1.92
19,CS(=O)(=O)NC[C@]12COC[C@H]1CN(C(=O)c1ccccc1)C2,1.44
20,O=C(NCC1CCS(=O)(=O)C1)c1sccc1-c1ccc(F)cc1 (stereo not given),-1.79
21,CC(C(=O)Nc1ccnn1C(C)C)N1CCc2nn(C)c(=O)cc2C1 (stereo not given),3.95
22,CC(C)(C)NCc1ccc(OCc2ccc3c(c2)OCCO3)cc1,1.99

row,SMILES,cytotoxicity at 10 µM [%]
1,CN1CCN(Cc2cn3c(n2)CN(CC2CC2)CC3)CC1,-119
2,COc1ccc(C(=O)C2CCCN(Cc3cnn(C)c3C)C2)c(OC)c1 (stereo not given),-8.85
3,COc1ccc(-c2csc3c2c(N)nc(=O)n3CCCN(C)C)cc1,-54
4,Cc1cc(-n2nc(C3CC3)nc2-c2csnn2)ccn1,6.37
5,CN1CCN(Cc2cn3c(n2)CN(Cc2cccc(F)c2)CC3)CC1,-125
6,CNC(=O)c1cn[nH]c1C1CCN(Cc2cn(C)nc2C)C1 (stereo not given),-24.3
7,COc1ncccc1CNC(=O)N(Cc1ccccc1F)C1CC1,2.99
8,O=C1N(c2ccsc2)CCC12CCCN(c1ccccn1)C2 (stereo not given),-103
9,Cc1cc(CN2C[C@@H]3CN(C(=O)c4cccn4C)CCO[C@@H]3C2)no1,-148
10,N#Cc1ccc(OC2CCN(C(=O)Cc3cccs3)CC2)nc1,1.96
11,COc1ccc(CNC[C@H]2Cn3ccnc3CO2)cn1,8.73
12,CCn1ncc(C(=O)NCCc2nc(-c3ccncc3)n[nH]2)c1C,6.87
13,O=C(NCCCn1ccnn1)C1CCCN(C2CCCC2)C1 (stereo not given),-6.03
14,C[C@H](O)CNc1cc(-c2cn[nH]c2)ncn1,-15.6
15,COCCCNC(=O)c1nnsc1-c1ccccc1,5.09
16,O=C(C1CCCN(C2CCOCC2)C1)N1Cc2ccccc2C1 (stereo not given),2.49
17,c1cncc(OC[C@@]23CCC[C@@H]2CN(CC2CCOCC2)C3)c1,7.66
18,OCC1CCCN1c1cc(N2CCN(c3ccccn3)CC2)ncn1 (stereo not given),3.97
19,Cc1nn(C)c(C)c1CN(C)c1nc(C2CC2)nc2c(C)nn(C)c12,3.98
20,O=C(Cn1nc2c(cc1=O)CCCC2)NC(Cc1ccccc1)C(=O)O (stereo not given),2.24
21,Cc1cccn2cc(CN3CCCC(c4noc(C5CC5)n4)C3)nc12 (stereo not given),2.29
22,O=C(c1ccccn1)N1Cc2nccn2CC(CN2CCOCC2)C1 (stereo not given),2.16
